Assay outcomes deposited in PubChem by several laboratories.
sdo1 growth: growth rescue of sdo1-depleted yeast, primary screen, S. cerevisiae, bone marrow failure model | S. cerevisiae sdo1-depleted JHY4D growth rescue, OD600 30 h; stronger effect = higher value; pdr5 snq2 efflux-pump mutant strain | z-score at 10 µM | 0.21% of 140,000 active | AID 817, 2007;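 active = z-score above 3 at both the 24 hr and the 30 hr optical density reads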;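 note: z-score against mean and SD of all compound wells on the same plate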
BB579 growth dn: growth inhibitors of yeast BB579 in restrictive medium, primary screen, yeast lifespan-shortening project, S. cerevisiae | OD615, 48 h | inhibition, % at 10 µM | 0.51% of 140,000 active | AID 804, 2007;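 active = inhibition above a set limit, 3 SD over the mean compound inhibition, cut at about 44% in these data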
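System: DeaD yeast strain BB579; buffer or medium: CSMM-D dextrose restrictive medium; technique: OD at 615 nm; schedule: 4 h cell preincubation, 48 h compound exposure, 30 °C humidified; doses: single 10 µM dose; controls: amphotericin B 10 µg/mL, positive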
RAM network inh: inhibitors of the yeast RAM network, primary screen, dse1pr::URA3 reporter, 5-FOA selection. S. cerevisiae dse1pr::URA3 reporter, 5-FOA growth OD615, 2 d; analog-sensitive cbk1-as2 kinase mutant strain. inhibition, % at 50 µM. 1.8% of 190,000 active. AID 868, 2007;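 active = inhibition above a set limit, 3 SD over mean compound inhibition, cut at about 8.4% in these data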;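 note: 0% = DMSO-only wells with no growth and 100% = 10 µM 1-NA-PP1 full growth; inhibition rescues growth on 5-FOA so higher OD means more RAM inhibition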
Yeast lifespan up: compounds extending yeast replicative lifespan, primary screen, S. cerevisiae, OD615 | 0.68% of 130,000 active | AID 775, 2007 | S. cerevisiae growth with nicotinamide; deaD strain in restrictive glucose medium | inhibition of the nicotinamide effect, % at 10 µM;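 active = inhibition above a set limit, placed 3 SD over the median of all compounds, cut at about 26% in these data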;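 note: 0% = nicotinamide-treated wells and 100% = cells grown without nicotinamide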
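Buffer or medium: CSMM-D glucose medium, restrictive; test system: modified budding yeast, DeaD strain; compound: single dose 10 µM compound, 0.25% DMSO; schedule: culture preincubation 4 h, compound exposure 48 h, both 30 °C; detection: optical density (absorbance) at 615 nm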
The depositor's hits bear a star; . = no result shown. In the library only some 2.7% were active in any assay of this set; here they are far more common.

SMILES	sdo1 growth	BB579 growth dn	RAM network inh	Yeast lifespan up
COc1ccccc1-c1cc(-c2ccc(C)cc2)nc(SCc2nnc(-c3ccccc3)o2)c1C#N	-0.3	-18.5	6.5	2.1
CN=C1c2c(-c3ccccc3)c3cc(OC)ccc3n2CCN1C	0.89	19.7	0.4	-6.3
CC(C)(C)c1ccc(/C=C/C(=O)c2ccc(NC3=NCCCS3)cc2)cc1	-1.74	18.6	-1.6	-7.1
CCOc1cc(OCC)cc(C(=O)Nc2cccc(C(C)=O)c2)c1	0.22	-41.4	0.4	-2.7
CN(C)CCNC=C(C(=O)Nc1ccc(Cl)cc1Cl)C(=O)Nc1ccc(Cl)cc1Cl	-2.2	98.9*	9.0*	-21.0
Cc1nn(-c2ccccc2)c(Cl)c1/C=C1\SC(=S)N(C)C1=O	-1.07	-21.2	8.4*	-2.6
Cc1ccc(-c2nnn(CC(=O)N(c3cnc4ccccc4c3)C(C(=O)NC3CCCC3)c3ccncc3)n2)o1 (stereo not drawn)	.	.	8.6*	.
CN(C)/C=C(\C=N\OCc1ccc(Cl)cc1Cl)C(=O)Nc1ccc(Cl)c(Cl)c1	0.11	-61.8	10.9*	-7.2
CN1C(=O)C(Cl)(Cl)C(=O)c2ccccc21	0.49	-46.6	0.7	47.1*
O=C1OCC(CO)(CO)N=C1NNc1ccccc1Cl	-2.21	98.2*	-1.2	-19.1
CCCn1nc(C(=O)Nc2cccc(C(=O)OC)c2)c2ccccc2c1=O	-0.4	-28.1	8.9*	-18.6
CN(C)S(=O)(=O)Oc1ccsc1C(=O)Nc1cccc(Cl)c1	-0.36	-2.6	3.4	-10.7
CCSC1=NSC2=NC(=O)/C(=C\c3coc4ccccc4c3=O)C(=N)N12	0.29	-15.9	4.2	38.2*
COc1cc(/C=C(\C#N)c2nc3c(s2)CCCC3)ccc1O	-1.42	-6.4	9.6*	-9.4
CCOC(=O)c1c(NC(=O)C(C)Sc2cccc[n+]2[O-])sc2c1CCN(Cc1ccccc1)C2 (stereo not drawn)	0.97	91.0*	-0.2	4.8
CCOC(=O)c1cccc(COC(=O)c2cccc(-c3nnc(-c4ccccc4)o3)c2)c1	-0.55	-13.7	8.9*	0.3
Cc1ccccc1-c1ccc(=O)n(CC(=O)Nc2ccc(S(=O)(=O)N(C)C)cc2)n1	.	.	8.9*	.
Cc1cc(C(=O)COC(=O)c2ccccc2O)c(C)n1Cc1cccs1	0.38	-48.0	9.0*	-13.4
O=C1C(Oc2ccc(Cl)cc2)C(c2ccc3c(c2)OCO3)N1CC1CCCO1 (stereo not drawn)	.	.	2.8	.
Cc1cc(=O)[nH]c(Sc2c(-c3ccccc3)c3ccccc3[nH]c2=O)n1	1.26	-7.7	8.7*	-11.2
CCOc1ccc(C(C)=O)cc1COc1ccc(-n2cnnn2)cc1	-0.37	-26.7	8.7*	-19.8
N#CCCN(C(=O)COC(=O)c1ccc(CNS(=O)(=O)c2ccc(F)c(Cl)c2)cc1)c1ccc(F)cc1	0.75	-23.5	11.1*	-5.3
COc1ccc(C2=NN(C(C#N)c3ccc(OC)c(OC)c3)C(c3ccccc3)C2)cc1 (stereo not drawn)	-0.33	-17.3	8.5*	-15.3
NC(=O)C1(N2CCCCC2)CCN(C(=S)Nc2ccccc2)CC1	0.15	-29.0	-0.3	4.7
O=C(Cc1cccs1)N1CCN=C1SCc1ccc(F)cc1	.	.	0.4	.
SMILES	sdo1 growth	BB579 growth dn	RAM network inh	Yeast lifespan up
O=C(Cn1ccc([N+](=O)[O-])n1)NCCc1c[nH]c2ccccc12	.	.	1.4	.
C/C=C/C(=O)OCC(=O)Nc1nc2ccc(C)cc2s1	0.06	-18.6	5.4	49.4*
CCCn1c(C)cc(C(=O)COC(=O)c2ccc[nH]c2=O)c1C	1.29	44.9*	2.2	25.4
COc1cc(OC)cc(-c2nc(-c3ccc(Br)cc3)no2)c1	-2.41	-47.5	4.8	-3.1
Cc1ccc(NC(=O)COC(=O)CCC(=O)c2ccc(Cl)cc2)cc1S(=O)(=O)N(C)C	-0.46	-24.2	10.5*	-0.4
COc1cc(-c2noc(-c3cccs3)n2)cc(OC)c1OC	0.47	-34.6	2.6	-7.4
CCOC(=O)c1cc(C(=O)c2cccs2)n2ccc(C(C)=O)cc12	-2.55	-39.6	8.5*	-8.4
COC(=O)C(NC(=O)c1ccccc1)(Nc1nccs1)C(F)(F)F (stereo not drawn)	0.73	-23.1	1.0	20.3
Cc1cc(C)c2nc(-c3ccccn3)cc(C(=O)NCc3ccc(S(N)(=O)=O)cc3)c2c1	.	.	-0.2	.
Cc1cc(NCCCO)n2nc(-c3cccs3)cc2n1	.	.	-0.6	.
CCOC(=O)c1sc(NC(=O)CSc2nccc(C)n2)c(C#N)c1C	0.39	-55.6	0.9	-12.1
O=C(COc1ccc([N+](=O)[O-])cc1)N(Cc1ccccc1)Cc1ccccc1	-1.59	-24.5	11.0*	43.5
COc1ccccc1NC(=O)COc1ccccc1C(=O)c1cnn(-c2ccccc2)c1	-0.31	-34.3	1.4	-6.8
NS(=O)(=O)c1ccc(NC(=S)Nc2ccc(C(=O)N3CCCCC3)cc2)cc1	.	.	4.8	.
CN1CCN(/N=C/c2nc(-c3ccccc3Cl)n3ccccc23)CC1	0.83	-12.4	1.5	-3.5
CCn1c(=O)n(CC(=O)Nc2ccc(F)cc2)c(=O)c2ccccc21	.	.	3.1	.
O=C(c1ccc(Cl)cc1)c1c[nH]c(C(=O)C(Cl)(Cl)Cl)c1	-2.29	83.9*	-0.3	-22.3
O=c1[nH]c(CN2CCN(S(=O)(=O)c3ccc4ccccc4c3)CC2)nc2ccccc12	.	.	3.1	.
Cc1nc2ccc(NC(=O)C3CCN(S(=O)(=O)c4cccs4)CC3)cc2s1	-0.72	-54.7	0.3	-17.0
COc1cccc(-n2c(=O)[nH]cc(C(=O)Nc3ccc4c(c3)OCCO4)c2=O)c1	1.03	-64.0	8.8*	-0.7
O=C(CSc1nnc(-c2cc3ccccc3cc2O)n1Cc1ccco1)c1ccc(F)cc1	-0.7	-28.8	8.4*	5.4
CCCC(c1nnnn1CS(=O)(=O)c1ccc(C)cc1)N1CCN(c2ccc(F)cc2)CC1 (stereo not drawn)	-1.7	-42.2	2.2	-10.2
CC(C)OC(=O)/C(=C/c1ccc2c(c1)c1ccccc1n2C)NC(=O)c1ccccc1	-0.7	-15.3	6.0	3.8
Cc1ccc(NC(=S)Nc2nc(CC(=O)Nc3ccccc3)cs2)cc1	0.16	-38.3	4.9	-22.4
O=C(Nc1ncc2c(n1)-c1ccccc1OC2)c1cccc([N+](=O)[O-])c1	.	.	8.6*	.
SMILES	sdo1 growth	BB579 growth dn	RAM network inh	Yeast lifespan up
Cc1cc(C)nc(SCc2cc(=O)c(OC(=O)c3ccc(Cl)c([N+](=O)[O-])c3)co2)n1	0.02	-20.8	1.9	29.6*
Cc1ccc(NC(=O)c2ccc(N/N=C/c3cccc(O)c3)c([N+](=O)[O-])c2)cc1	0.19	-12.4	9.0*	-10.6
COc1cccc(CNC(=O)Cn2cc3c(n2)CCCC3)c1	1.23	14.2	0.8	-0.8
N#Cc1cc2c(nc1SCC(=O)Nc1sc3c(c1C#N)CCC3)CCCCCC2	-1.21	-46.4	1.7	-4.9
Cc1ccc(O)c(C(=O)c2cnc3c(c2)COc2ccc(C)cc2-3)c1	-0.69	-37.7	8.7*	.
Cc1ccc(Nc2cccccc2=O)cc1	-0.66	5.0	0.0	-5.3
